NR2E3 ag-1 = activates human NR2E3 receptor. Q9Y5X4. CHO-S Gal4-NCOR/VP16-NR2E3 two-hybrid, luciferase. inhibition of corepressor binding, % at 3.98 µM. 0.35% of 360,000 active. AID 602229;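 active means inhibition above the mean of all tested compounds plus 3 SD, cut at about 70% in these data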;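 further: 0% = DMSO with NR2E3 transfected cells and 100% = cells lacking NR2E3 construct; higher means lower luciferase signal from less NR2E3 corepressor binding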
Target sequence (Q9Y5X4 whole entry, looked up, the tested form may be a part): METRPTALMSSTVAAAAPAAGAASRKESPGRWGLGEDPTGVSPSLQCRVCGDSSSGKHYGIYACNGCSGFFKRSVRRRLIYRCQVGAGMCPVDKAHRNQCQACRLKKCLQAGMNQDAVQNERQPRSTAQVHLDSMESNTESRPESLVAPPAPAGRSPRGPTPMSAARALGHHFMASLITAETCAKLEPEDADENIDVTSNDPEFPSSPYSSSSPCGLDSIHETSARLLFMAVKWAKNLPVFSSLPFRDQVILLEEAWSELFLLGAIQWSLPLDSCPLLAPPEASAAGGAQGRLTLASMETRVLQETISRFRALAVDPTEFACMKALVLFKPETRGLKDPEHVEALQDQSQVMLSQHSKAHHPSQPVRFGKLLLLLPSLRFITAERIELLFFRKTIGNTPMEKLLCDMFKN
Rev-erbA mod = Rev-erb alpha (human) modulation | Rev-erbα–FITC-DNA binding, fluorescence polarization, 90 min | activity, % at 10 µM | 0.79% of 370,000 active;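 active means activity above about 14%, limit read from the data; passing the limit was not always enough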;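 further: 0% = DMSO wells with 35 nM protein and 100% = DMSO wells with 750 nM protein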
PG9 Ab binder = binds the HIV-1 gp120 antibody PG9 | inhibition, % at 6.7 µM | 0.43% of 360,000 active | TR-FRET gp120-PG9 antibody binding; in the data active means inhibition above about 8.5%
NR2E3 ag-2 = activates human photoreceptor nuclear receptor NR2E3. Q9Y5X4. GST-NR2E3/biotin-RetCOR TR-FRET, 1536-well. inhibition of corepressor binding, % at 4.78 µM. 0.12% of 320,000 active. AID 2300;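 active means percent inhibition above the cutoff of mean plus 3 SD of all tested compounds, set per screening campaign, cut at about 20% in these data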;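 further: 0% = DMSO wells and 100% = biotin wells as full block of FRET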
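Assay system: NR2E3–RetCOR corepressor complex. Quantity: 1.35 nM GST-NR2E3. Buffer or medium: pH 7.5 Tris-based buffer. Reagent: biotinylated RetCOR corepressor at 7 nM final. Schedule: 5 h at 4 °C. Detection: TR-FRET, emission read at 617 and 671 nm. Replicates: one well per compound, singlicate testing.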
Rev-erbA confirm = Rev-erb alpha (human) modulation, hit confirmation; shares compounds with Rev-erbA mod; Rev-erb alpha FITC-DNA binding, fluorescence polarization, 90 min; activation, % at 25 µM; 61% of 3,000 active; AID 1259319;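 active means activation at or above a set limit, or at least 3 SD above the negative control mean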;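 further: 0% = 35 nM protein with DMSO and 100% = 750 nM protein high control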
RORg DNA counter = RORgamma DNA-binding activity, dose-response counter-screen | AID 1259320 | purified RORgamma protein-FITC-DNA binding, fluorescence polarization | shares compounds with Rev-erbA mod | 8% of 910 active | IC50, µM;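 active means Compounds whose fitted half-maximal concentration for disrupting protein-DNA binding is below 10 micromolar; the record names Rev-erb in its text, so the target is in doubt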
Active calls of the source: *; i = inactive; nt = no result given. A selection: hits, their analogues and other compounds. The true share with any hit is near 1.4%.

SMILES	NR2E3 ag-1	Rev-erbA mod	PG9 Ab binder	NR2E3 ag-2	Rev-erbA confirm	others
CCOC(=O)c1cc(-c2ccccc2)sc1NC(=S)Nc1cccc(C)n1	-2.7	26.1*	1.9	-4.3	0.7
Cn1cc(C2N3CC4(C)CN2CC(C)(C3)C4=O)c2ccccc21 (stereo not drawn)	9.2	17.2*	-1.0	-3.2	18.3*
N#Cc1cc2ccccc2nc1SCC(=O)Nc1ccc(S(=O)(=O)N2CCCC2)cc1	-15.2	29.6*	0.1	1.7	24.0*
Nc1[nH]c(C(=O)c2ccc(Br)cc2)c(-c2ccc(Br)cc2)c1C(=O)N1CCCCC1	nt	5.7	nt	nt	nt
Cc1ccc(NC(=S)Nc2ccc(S(=O)(=O)N3CCOCC3)cc2)cc1S(=O)(=O)N1CCOCC1	16.1	16.6*	-0.7	3.6	-4.8
CCCCNS(=O)(=O)CC1NCc2ccccc21 (stereo not drawn)	nt	2.7	nt	nt	nt
Fc1ccc(-c2nc3ccccc3c3nc4ccccc4n23)cc1	-11.3	26.2*	0.7	-1.1	19.4*
CCCCN(C(=O)c1ccco1)c1nnc(-c2cc(OC)c(OC)c(OC)c2)s1	-18.1	99.0*	-2.1	-3.1	15.5
O=C(Nc1ccccc1)/C(=C\c1cccs1)NC(=O)c1ccccc1	-1.8	0.9	-3.0	5.0	nt
COc1ccc(OC)c(NC(=O)C2CCN(c3cc(-c4ccccc4)nc4ncnn34)CC2)c1	9.1	34.7*	-1.8	-3.0	16.8
CN1CCS/C1=C/C=C1/SC(=S)N(Cc2ccccc2)C1=O	-65.1	188.0*	-3.4	-3.0	168.8*	RORg DNA counter=>40
COc1ccc(-c2cc(-c3nnc(SCC(=O)Nc4ccc(-c5nc6ccc(C)cc6s5)cc4)n3N)[nH]n2)cc1	nt	10.9	nt	nt	nt
O=C(CCS(=O)(=O)c1ccccc1)Nc1ccccc1-c1nc2ccccc2s1	-23.8	44.2*	-1.1	3.3	40.1*	RORg DNA counter=2.09*
CNC(=S)N(Cc1ccc(OC)cc1)Cc1cc2cc(C)ccc2[nH]c1=O	-26.9	40.5*	0.2	-1.2	24.9*
N#CCCN1CCCc2cc(N=Nc3ccc(C(F)(F)F)cc3)ccc21	-33.5	17.5*	-1.0	-0.7	21.9*
O=C(CCc1ccccc1-c1ccccc1CCNC(=O)c1ccc(F)c(F)c1)NCc1ccccc1	nt	8.3	nt	nt	nt
Cc1nc(SCC(=O)NC2CCCC2)c2oc3ccccc3c2n1	-18.1	35.2*	-2.8	nt	652.5*	RORg DNA counter=>40
COc1cc2c(cc1OC)-c1cc3ccc4c(c3c[n+]1CC2)OCO4	-47.0	26.8*	-10.8	-4.0	44.5*	RORg DNA counter=>40
COC(=O)c1ccc(-c2ccc3c(c2)[C@]2(CCC[C@@H](OCc4ccccc4)[C@@H]2NC(=O)CCc2ccccc2)C(=O)N3Cc2ccccc2)cc1	nt	5.6	nt	nt	nt
O=c1c2ccccc2c(-c2ccccc2)nn1-c1cc(Cl)cc(Cl)c1	3.0	31.0*	-0.3	1.1	0.2
COc1ccc(Cl)cc1N=Cc1c(O)c2ccccc2oc1=O	5.1	6.8	-1.9	3.8	nt
Cc1nn(-c2ccc(Cl)cc2)c2sc(C(=O)c3c(N)n(C)c(=O)n(C)c3=O)cc12	-5.8	30.8*	1.0	-1.5	38.1*	RORg DNA counter=>40
Cc1ccc(O)c(Nc2nc(-c3ccccc3)nc3ccccc23)c1	-6.2	1.3	-0.2	0.8	nt
COc1ccc(C(C)=O)cc1CC1(C)C(=O)Nc2ccc(-c3ccccc3OC)cc21 (stereo not drawn)	1.2	0.6	-0.3	nt	nt
Cc1ccc2nc(-c3ccc(NC(=O)CCS(=O)(=O)c4ccccc4)cc3)sc2c1	-135.1	18.7*	-0.5	2.1	22.8*
SMILES	NR2E3 ag-1	Rev-erbA mod	PG9 Ab binder	NR2E3 ag-2	Rev-erbA confirm	others
CCn1c(SCC(=O)Nc2ccc(Cl)cc2)nc2nc3c(cc2c1=O)CCCC3	-43.0	-0.3	4.6	-0.8	nt
COC(=O)CSc1nnc(-c2ccccc2OC)o1	-5.1	-3.4	-1.4	2.9	nt
CCCCCCSc1ccc(-c2nc3ccc(C)cn3c2NCCCC)cc1OC	-26.6	16.1*	2.0	nt	6.3
Cc1ccc(C)c(OCCC(=O)NCCc2ccc(Cl)cc2)c1	6.0	22.7*	3.9	-0.1	26.6*
Cc1cc(C)cc(C(=O)OCCCN(C)C2CN(Cc3cn(Cc4ccccc4Cl)nn3)S(=O)(=O)C2)c1 (stereo not drawn)	nt	9.0	nt	nt	nt
CCn1c(SCC(=O)Nc2ccc(C(C)=O)cc2)nc2nc3c(cc2c1=O)CCCC3	-48.2	17.2*	-0.4	-2.5	5.2
CCOC(=O)N1CCN(S(=O)(=O)c2ccc(C(=O)Nc3nc4ccccc4s3)cc2)CC1	-16.7	33.8*	6.6	-0.1	21.1*
CC1CN(c2ncnc3c2oc2ccccc23)CC(C)O1 (stereo not drawn)	-43.1	-0.6	1.2	2.4	nt
Cc1nc(N2CCN(S(=O)(=O)c3ccccc3)CC2)c2cc(-c3ccccc3)sc2n1	-28.7	43.7*	-0.2	-0.4	27.7*
CC(C)(N[C@@H](Cc1c[nH]c2ccccc12)C(=O)NCCc1c[nH]c2ccccc12)C(=O)NC1CCCCC1	nt	4.5	nt	nt	nt
COc1ccc(S[C@]2(C(=O)N3CCN(C(C)=O)CC3)CC(=O)N(C(=O)C3CC3)[C@@H]2c2ccc(OC)cc2)cc1	nt	0.3	nt	nt	nt
COc1cccc(OCc2cc(C(=O)NC3CCOCC3)no2)c1	-89.5	-0.2	-1.7	1.4	nt
C=CCSc1nc(N)c(C#N)c(-c2ccccc2)c1C#N	-25.6	49.9*	3.9	4.6	32.1*	RORg DNA counter=>40
CCN1C(=O)CSC1=NC1C2CC3CC(C2)CC1C3 (stereo not drawn)	-40.0	42.0*	-1.5	1.9	47.5*	RORg DNA counter=>40
COc1cccc(C(=O)N=c2sc3c(C)ccc(OC)c3n2C)c1	-95.4	23.6*	-1.5	-1.4	5.2
Cc1cccc(Cn2nnc3ccccc32)c1O	-20.3	1.0	0.3	1.7	nt
CC(C)N1CCc2c(-c3nc4ccccc4s3)csc2C1	nt	4.0	nt	nt	nt
C=CCC1(CC=C)CCCN1C(=O)c1cc(COc2ccc(F)c(F)c2)on1	-7.2	5.2	0.2	-2.6	nt
C=CCc1cccc(C2Nc3ccccc3C(=O)N2O)c1O (stereo not drawn)	-66.6	59.8*	0.3	0.3	31.8*	RORg DNA counter=>40
COc1ccccc1NC(=O)Cn1c(=O)n(-c2ccccc2)c(=O)c2oc3ccccc3c21	-1.3	19.9*	-1.0	-1.5	23.4*
Cc1cc(C)c2nc(SCC(=O)Nc3ccc(S(=O)(=O)N4CCCC4)cc3)c(C)cc2c1	-36.0	13.4	2.2	-3.4	nt
COC(=O)[C@]12C[C@H](CC(=O)N3CCC(c4ccccc4)CC3)C(=O)N(Cc3ccccc3)C1=C[C@H](C(C)(C)C)O[C@@H]2C	nt	10.9	-2.8	nt	nt
Cc1ccc2nc(-c3ccc(NC(=S)NC(=O)CC(C)C)cc3)sc2c1	-76.7	21.6*	0.8	-0.2	10.2
CC(C)NC(=O)CSc1nc(-c2cccs2)cc(-c2ccccc2)c1C#N	-14.8	59.6*	0.0	-0.1	46.8*	RORg DNA counter=>40
CCOc1ccc(-c2nc(-c3ccncc3)no2)cc1OCC	-27.6	10.7	-0.2	1.6	nt
